Experimental data published in ChEMBL document CHEMBL1124955, “2-substituted-1-naphthols as potent 5-lipoxygenase inhibitors with topical antiinflammatory activity” (J Med Chem, 1990).

How the values were obtained:
[1] = target: T1, Polyunsaturated fatty acid 5-lipoxygenase (Rattus norvegicus, UniProt P12527); assay: Ability to inhibit 5-lipoxygenase by using a crude preparation of the cytosolic enzyme from the rat basophilic leukemia (RBL-1) cell line; assay type: cell-based
T1 sequence (P12527 whole entry): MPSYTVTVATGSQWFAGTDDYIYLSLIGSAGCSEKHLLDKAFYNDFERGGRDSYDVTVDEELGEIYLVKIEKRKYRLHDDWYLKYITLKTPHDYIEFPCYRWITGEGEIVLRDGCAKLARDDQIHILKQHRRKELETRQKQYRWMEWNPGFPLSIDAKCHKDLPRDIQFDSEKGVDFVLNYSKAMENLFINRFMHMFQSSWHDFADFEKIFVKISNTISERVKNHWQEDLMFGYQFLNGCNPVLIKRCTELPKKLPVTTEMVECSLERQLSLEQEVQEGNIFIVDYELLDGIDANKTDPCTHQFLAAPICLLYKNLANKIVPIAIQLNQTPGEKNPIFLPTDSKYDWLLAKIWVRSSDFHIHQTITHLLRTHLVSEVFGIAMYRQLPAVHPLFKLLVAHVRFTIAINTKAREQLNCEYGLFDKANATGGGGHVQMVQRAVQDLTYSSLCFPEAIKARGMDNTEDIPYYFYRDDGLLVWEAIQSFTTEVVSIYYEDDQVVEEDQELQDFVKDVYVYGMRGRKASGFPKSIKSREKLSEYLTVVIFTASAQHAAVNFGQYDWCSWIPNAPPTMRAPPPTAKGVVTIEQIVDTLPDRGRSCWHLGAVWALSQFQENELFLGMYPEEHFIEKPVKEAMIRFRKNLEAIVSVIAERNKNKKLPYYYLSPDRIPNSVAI
Outline: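 Crude cytosolic enzyme (supernatant) from RBL-1 cells, amount giving net 3300–3800 dpm 5-HETE (9–20 μg cell protein/assay). Enzyme is preincubated 5 min at 37 °C, pH 7.0, with compound (in 5% DMSO/Tris pH 8.5) in phosphate buffer with EDTA, gelatin, glutathione, CaCl2 and 0.012 mM indomethacin. Reaction is started with 0.042 mM final [14C]arachidonic acid and stopped by freezing after 2 min.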

Mus musculus [2] = assay: Percentage inhibition of the mouse arachidonic acid induced ear edema assay (AA) at a dose of 100 ug/ear; assay type: functional
Outline: (§1)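 Groups of 10 male CF1 mice (18–20 g). Compound in acetone is applied topically to both ears just before 1 mg arachidonic acid in acetone is applied to one ear; the other ear serves as control. Mice are killed 60 min later and 6-mm ear punches weighed; swelling is the weight difference. %Inhibition = [(C−T)/C]×100, with Student's t test.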

[3] = target: Cyclooxygenase (Bos taurus) (UniProt O62664+O62698); assay: Ability to inhibit Prostaglandin G/H synthase by using the bovine seminal vesicle enzyme assay on BSV cell line at a concentration of 75 uM; assay type: tissue-based
Outline: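 Bovine seminal vesicle cyclooxygenase (40 μg) with Tris pH 8.5 and cofactors (glutathione, epinephrine, EDTA) is chilled on ice. Compound in DMSO diluted with Tris is added, then preincubated 2 min at 37 °C. [14C]arachidonic acid (0.2 μCi/mL in 0.1 mM sodium arachidonate) is added and the reaction runs 10 min. Duplicates are run; values are the percent inhibition at the concentration shown.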

Cyclooxygenase = target: T2, Cyclooxygenase (Bos taurus, UniProt O62664+O62698); assay: In vitro inhibition of Prostaglandin G/H synthase in BSV cell line.; assay type: cell-based
T2 sequence (O62664 whole entry): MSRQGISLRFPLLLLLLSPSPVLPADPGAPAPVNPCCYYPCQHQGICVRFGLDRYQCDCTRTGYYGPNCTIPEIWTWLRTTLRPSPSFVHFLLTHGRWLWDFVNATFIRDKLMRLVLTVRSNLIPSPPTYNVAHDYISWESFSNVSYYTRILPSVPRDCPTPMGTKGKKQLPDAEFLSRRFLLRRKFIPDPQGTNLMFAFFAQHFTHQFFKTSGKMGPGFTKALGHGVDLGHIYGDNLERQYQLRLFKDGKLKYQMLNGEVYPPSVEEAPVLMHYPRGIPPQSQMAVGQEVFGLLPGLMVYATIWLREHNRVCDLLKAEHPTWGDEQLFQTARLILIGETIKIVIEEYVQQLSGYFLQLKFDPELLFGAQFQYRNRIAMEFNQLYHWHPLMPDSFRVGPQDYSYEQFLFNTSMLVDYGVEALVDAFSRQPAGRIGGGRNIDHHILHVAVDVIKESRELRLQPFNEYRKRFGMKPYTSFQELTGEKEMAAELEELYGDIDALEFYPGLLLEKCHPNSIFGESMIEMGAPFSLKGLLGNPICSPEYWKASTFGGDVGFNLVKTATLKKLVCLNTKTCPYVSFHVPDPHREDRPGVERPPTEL
T2 sequence (O62698 whole entry): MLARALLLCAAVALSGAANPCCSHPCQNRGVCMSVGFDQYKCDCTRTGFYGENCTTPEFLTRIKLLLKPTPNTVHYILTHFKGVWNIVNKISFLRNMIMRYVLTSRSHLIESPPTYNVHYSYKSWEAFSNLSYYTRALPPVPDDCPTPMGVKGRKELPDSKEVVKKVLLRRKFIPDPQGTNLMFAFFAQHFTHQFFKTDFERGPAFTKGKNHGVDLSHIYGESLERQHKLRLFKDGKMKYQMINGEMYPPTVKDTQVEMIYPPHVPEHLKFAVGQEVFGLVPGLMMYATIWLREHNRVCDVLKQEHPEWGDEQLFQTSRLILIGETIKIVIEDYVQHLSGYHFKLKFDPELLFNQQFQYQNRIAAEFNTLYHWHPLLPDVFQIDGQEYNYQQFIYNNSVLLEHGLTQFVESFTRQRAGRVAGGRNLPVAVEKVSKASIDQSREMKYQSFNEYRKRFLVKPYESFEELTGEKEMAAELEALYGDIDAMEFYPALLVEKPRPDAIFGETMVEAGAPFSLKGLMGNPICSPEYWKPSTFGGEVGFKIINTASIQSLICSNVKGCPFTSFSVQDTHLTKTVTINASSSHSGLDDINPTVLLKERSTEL

Mus musculus [4] = assay: Effective dose to inhibit 50% of mouse arachidonic acid induced ear edema assay; assay type: functional; outline: as §1
[5] = target: T3, Polyunsaturated fatty acid 5-lipoxygenase (Rattus norvegicus) (UniProt P12527); assay: Ability to inhibit 5-lipoxygenase by using a crude preparation of the cytosolic enzyme from the rat basophilic leukemia (RBL-1) cell line at a concentration of 25 uM; assay type: cell-based
T3 sequence (whole entry): T1 sequence (P12527 whole entry)

Mus musculus [6] = assay: percentage inhibition of the mouse arachidonic acid induced ear edema assay (AA) (Dose is 100 ug/ear); assay type: functional; outline: as §1

SMILES | IC50 [1] [µM] | Inhibition (Mus musculus [2]) [%] | inhibition [3] [%] | IC50 (Cyclooxygenase) [µM] | ED50 (Mus musculus [4]) [ug ear-1] | inhibition [5] [%] | Inhibition (Mus musculus [6]) [%]
OCCOc1c(Cc2ccccc2)ccc2ccccc12 | 40 | 12 | 28 | – | – | – | –
CCOC(=O)CCCCc1ccc2ccccc2c1O | 0.011 | 74 | – | 18 | 40 | – | –
O=C1CCN(c2ccccc2)N1 [PHENIDONE] | – | 58 | 31 | – | 41 | – | –
CC(=O)Nc1c(Cc2ccccc2)ccc2ccccc12 | – | 8 | – | – | – | 13 | –
Oc1c(Cc2ccccc2)ccc2ccccc12 | 0.019 | 82 | – | 3.4 | 9.4 | – | –
Oc1ccc2ccccc2c1Cc1ccccc1 | 3.9 | – | – | 16 | – | – | 23
COc1c(OC)c(OC(C)=O)c2cc(Cl)ccc2c1OC(C)=O [LONAPALENE] | 0.7 | 50 | 0 | – | 100 | – | –
O=C(c1ccccc1)c1ccc2ccccc2c1O | 20 | 30 | 26 | – | – | – | –
C=CCc1ccc2ccccc2c1O | 0.056 | 91 | – | 18 | 4.4 | – | –
OCc1ccccc1/C=C/Cc1cc2c(cc1O)CCO2 | 0.25 | 52 | – | 57 | 55 | – | –
COc1ccc2c(c1)c(CC(=O)O)c(C)n2C(=O)c1ccc(Cl)cc1 [INDOMETHACIN] | – | 20 | – | – | 780 | 47 | –
O=C1C=C(Cc2ccccc2)C(=O)c2ccccc21 | 0.29 | 59 | 16 | – | – | – | –
CCOC(=O)CCC/C(=N\O)c1ccc2ccccc2c1O | 2.7 | 29 | 27 | – | – | – | –
Oc1ccccc1Cc1ccccc1 | 63 | 32 | 22 | – | – | – | –
COc1c(Cc2ccccc2)ccc2ccccc12 | 55 | 5 | 0 | – | – | – | –
CCOC(=O)c1ccc2ccccc2c1O | 25 | 0 | 0 | – | – | – | –
CCOC(=O)CCCC(=O)c1ccc2ccccc2c1O | – | 13 | 12 | – | – | 23 | –
O=C(O)c1c(Cc2ccccc2)ccc2ccccc12 | – | 0 | 15 | – | – | 2 | –
